{
  "source": "ChEMBL document CHEMBL2412970",
  "about": "“Synthesis and anticancer activity of 2,4-disubstituted furo[3,2-b]indole derivatives” (Eur J Med Chem, 2013)",
  "key": {"A498 [1]": {"tested_on": "A498", "experiment": "Induction of apoptosis in human A498 cells assessed as increase in AIF level at 0.5 uM after 6 to 48 hrs by Western blotting analysis", "assay_type": "functional, cell-based", "procedure,_shortened": "(§1)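 A498 cells exposed for 6, 12, 24, 36 or 48 h, then washed in PBS and lysed. Lysates were held on ice for 30 min and spun at 12 000g for 20 min. Supernatant protein was measured by Bradford assay, run on 10% SDS-PAGE and transferred to nitrocellulose. Blots were probed for AIF, Endo G, Apaf-1, cytochrome c, caspase 9 and caspase 3, with β-actin as loading control; n = 3 independent experiments.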"}, "A498 [2]": {"tested_on": "A498", "experiment": "Cytotoxicity against human A498 cells assessed as reduction in cell viability at 0.1 uM after 48 hrs by MTT assay relative to control", "assay_type": "functional"}, "KM12": {"tested_on": "KM12", "experiment": "Cytotoxicity against human KM12 cells after 48 hrs by sulforhodamine B assay", "assay_type": "functional", "details": "KM12, 48 h"}, "A498 [3]": {"tested_on": "A498", "experiment": "Cell cycle arrest in human A498 cells assessed as accumulation at sub-G1 phase at 0.5 uM after 24 hrs by propidium iodide staining-based flow cytometry (reference value: 0.10 +/- 0.07%)", "assay_type": "functional"}, "PC-3": {"tested_on": "PC-3", "experiment": "Cytotoxicity against human PC3 cells after 48 hrs by sulforhodamine B assay", "assay_type": "functional", "details": "PC-3, 48 h"}, "M14": {"tested_on": "M14", "experiment": "Cytotoxicity against human M14 cells after 48 hrs by sulforhodamine B assay", "assay_type": "functional", "details": "M14, 48 h"}, "A498 [4]": {"tested_on": "A498", "experiment": "Induction of apoptosis in human A498 cells assessed as caspase-9 activation at 0.5 uM after 24 hrs by Western blotting analysis", "assay_type": "functional, cell-based", "procedure,_shortened": "as §1"}, "OVCAR-4": {"tested_on": "OVCAR-4", "experiment": "Cytotoxicity against human OVCAR4 cells after 48 hrs by sulforhodamine B assay", "assay_type": "functional", "details": "OVCAR-4, 48 h"}, "A498 [5]": {"tested_on": "A498", "experiment": "Induction of apoptosis in human A498 cells assessed as late apoptotic cells at 0.5 uM after 12 hrs by AnnexinV/FITC-propidium iodide staining-based flow cytometry (reference value: 9.6%)", "assay_type": "functional", "procedure,_shortened": "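Flow cytometry with annexin V-FITC/PI double labeling of A498 cells treated for 12, 24, 36 or 48 h; untreated cells served as the 0 h control. Stained in binding buffer for 15 min at room temperature in the dark, with more binding buffer added just before analysis. Annexin V+/PI− (Q4) counted as early apoptotic and annexin V+/PI+ (Q2) as late apoptotic.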"}, "A498 [6]": {"tested_on": "A498", "experiment": "Induction of apoptosis in human A498 cells assessed as increase in cytochrome C level at 0.5 uM after 6 to 48 hrs by Western blotting analysis", "assay_type": "functional, cell-based", "procedure,_shortened": "as §1"}, "A498 [7]": {"tested_on": "A498", "experiment": "Induction of apoptosis in human A498 cells assessed as early apoptotic cells at 0.5 uM after 48 hrs by AnnexinV/FITC-propidium iodide staining-based flow cytometry (reference value: 3.9%)", "assay_type": "functional"}, "SN12C": {"tested_on": "SN12C", "experiment": "Cytotoxicity against human SN12C cells after 48 hrs by sulforhodamine B assay", "assay_type": "functional"}, "OVCAR-5": {"tested_on": "OVCAR-5", "experiment": "Cytotoxicity against human OVCAR5 cells after 48 hrs by sulforhodamine B assay", "assay_type": "functional", "details": "OVCAR-5, 48 h"}, "A549": {"tested_on": "A549", "experiment": "Cytotoxicity against human A549/ATCC cells after 48 hrs by sulforhodamine B assay", "assay_type": "functional", "details": "A549, 48 h"}, "MDA-MB-231": {"tested_on": "MDA-MB-231", "experiment": "Cytotoxicity against human MDA-MB-231 cells after 48 hrs by sulforhodamine B assay", "assay_type": "functional", "details": "MDA-MB-231, 48 h"}, "SNB-19": {"tested_on": "SNB-19", "experiment": "Cytotoxicity against human SNB19 cells after 48 hrs by sulforhodamine B assay", "assay_type": "functional", "details": "SNB-19, 48 h"}, "NCI-H322M": {"tested_on": "NCI-H322M", "experiment": "Cytotoxicity against human NCI-H322M cells after 48 hrs by sulforhodamine B assay", "assay_type": "functional"}, "A498 [8]": {"tested_on": "A498", "experiment": "Ratio of YC-1 IC50 to compound IC50 for human A498 cells after 48 hrs by MTT assay", "assay_type": "functional"}, "HCT-15": {"tested_on": "HCT-15", "experiment": "Cytotoxicity against human HCT15 cells after 48 hrs by sulforhodamine B assay", "assay_type": "functional", "details": "HCT-15, 48 h"}, "A498 [9]": {"tested_on": "A498", "experiment": "Cell cycle arrest in human A498 cells assessed as accumulation at S phase at 0.5 uM after 36 hrs by propidium iodide staining-based flow cytometry (reference value: 15.92 +/- 0.03%)", "assay_type": "functional"}, "SK-OV-3": {"tested_on": "SK-OV-3", "experiment": "Cytotoxicity against human SKOV3 cells after 48 hrs by sulforhodamine B assay", "assay_type": "functional", "details": "SK-OV-3, 48 h"}, "A498 [10]": {"tested_on": "A498", "experiment": "Cell cycle arrest in human A498 cells assessed as accumulation at sub-G1 phase at 0.5 uM by propidium iodide staining-based flow cytometry", "assay_type": "functional", "details": "TDE = time-dependent effect"}, "[11]": {"details": "read-out: pLC50 (the source's name) (converted)"}},
  "note": "Active and inactive are the calls of the source. No cut-off for these calls is given here.",
  "data": [
    {"smiles": "OCc1ccc(Cn2c3ccccc3c3oc(CO)cc32)o1", "values": [
      {"measurement": "Activity", "setting": "A498 [1]", "value": "Active"},
      {"measurement": "Activity", "setting": "A498 [2]", "value": 82.8, "unit": "%"},
      {"measurement": "GI50", "setting": "KM12", "value": "> 100", "unit": "µM"},
      {"measurement": "CC50", "setting": "KM12; [11]", "value": "> 100", "unit": "µM"},
      {"measurement": "TGI", "setting": "KM12; read-out: pTGI", "value": "> 100", "unit": "µM"},
      {"measurement": "Activity", "setting": "A498 [3]", "value": 0.91, "unit": "%"},
      {"measurement": "GI50", "setting": "PC-3", "value": 55, "unit": "µM"},
      {"measurement": "CC50", "setting": "PC-3; [11]", "value": "> 100", "unit": "µM"},
      {"measurement": "TGI", "setting": "PC-3; read-out: pTGI", "value": "> 100", "unit": "µM"},
      {"measurement": "GI50", "setting": "M14", "value": 13.2, "unit": "µM"},
      {"measurement": "CC50", "setting": "M14; [11]", "value": "> 100", "unit": "µM"},
      {"measurement": "TGI", "setting": "M14; read-out: pTGI", "value": "> 100", "unit": "µM"},
      {"measurement": "Activity", "setting": "A498 [4]", "value": "Active"},
      {"measurement": "GI50", "setting": "OVCAR-4", "value": 4.27, "unit": "µM"},
      {"measurement": "CC50", "setting": "OVCAR-4; [11]", "value": "> 100", "unit": "µM"},
      {"measurement": "TGI", "setting": "OVCAR-4; read-out: pTGI", "value": "> 100", "unit": "µM"},
      {"measurement": "Activity", "setting": "A498 [5]", "value": 10, "unit": "%"},
      {"measurement": "Activity", "setting": "A498 [6]", "value": "Active"},
      {"measurement": "Activity", "setting": "A498 [7]", "value": 41, "unit": "%"},
      {"measurement": "GI50", "setting": "SN12C", "value": "> 100", "unit": "µM"},
      {"measurement": "CC50", "setting": "SN12C; [11]", "value": "> 100", "unit": "µM"},
      {"measurement": "TGI", "setting": "SN12C; read-out: pTGI", "value": "> 100", "unit": "µM"},
      {"measurement": "GI50", "setting": "OVCAR-5", "value": 0.331, "unit": "µM"},
      {"measurement": "TGI", "setting": "OVCAR-5; read-out: pTGI (converted)", "value": 1.2, "unit": "µM"},
      {"measurement": "GI50", "setting": "A549", "value": 64.6, "unit": "µM"},
      {"measurement": "CC50", "setting": "A549; [11]", "value": "> 100", "unit": "µM"},
      {"measurement": "TGI", "setting": "A549; read-out: pTGI", "value": "> 100", "unit": "µM"},
      {"measurement": "GI50", "setting": "MDA-MB-231", "value": 74.1, "unit": "µM"},
      {"measurement": "CC50", "setting": "MDA-MB-231; [11]", "value": "> 100", "unit": "µM"},
      {"measurement": "TGI", "setting": "MDA-MB-231; read-out: pTGI", "value": "> 100", "unit": "µM"},
      {"measurement": "GI50", "setting": "SNB-19", "value": "> 100", "unit": "µM"},
      {"measurement": "CC50", "setting": "SNB-19; [11]", "value": "> 100", "unit": "µM"},
      {"measurement": "TGI", "setting": "SNB-19; read-out: pTGI", "value": "> 100", "unit": "µM"},
      {"measurement": "GI50", "setting": "NCI-H322M", "value": "> 100", "unit": "µM"},
      {"measurement": "CC50", "setting": "NCI-H322M; [11]", "value": "> 100", "unit": "µM"},
      {"measurement": "TGI", "setting": "NCI-H322M; read-out: pTGI", "value": "> 100", "unit": "µM"},
      {"measurement": "Ratio IC50", "setting": "A498 [8]", "value": 1.5},
      {"measurement": "GI50", "setting": "HCT-15", "value": 87.1, "unit": "µM"},
      {"measurement": "CC50", "setting": "HCT-15; [11]", "value": "> 100", "unit": "µM"},
      {"measurement": "TGI", "setting": "HCT-15; read-out: pTGI", "value": "> 100", "unit": "µM"},
      {"measurement": "Activity", "setting": "A498 [9]", "value": 14.33, "unit": "%"},
      {"measurement": "GI50", "setting": "SK-OV-3", "value": "> 100", "unit": "µM"},
      {"measurement": "CC50", "setting": "SK-OV-3; [11]", "value": "> 100", "unit": "µM"},
      {"measurement": "TGI", "setting": "SK-OV-3; read-out: pTGI", "value": "> 100", "unit": "µM"},
      {"measurement": "Activity", "setting": "A498 [10]", "value": "tde"}
    ]}
  ]
}
